5HT1E ag – activates the human 5-HT1E serotonin receptor. CHO 5-HT1E Ga15 NFAT-bla reporter, FRET; 0% DMSO wells, 100% control agonist wells. activation, % at 6 µM. 65,000 compounds, 0.69% hits. AID 574;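 active means activation above a set limit, the screen-wide mean activation plus 3 SD, cut at about 8.5% in these data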;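 further: 100% = positive control agonist at 1 µM giving full maximal response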
Ec RNAP inh – blocks E. coli RNA polymerase transcription; P0A8V2; inhibition, %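 (tested at 10 µM)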; fluorescence transcription assay; 62,000 compounds, 0.2% hits; in the data active means inhibition above about 20%;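 further: 0% = enzyme without compound and 100% = no enzyme blank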
Target sequence (P0A8V2 whole entry, looked up): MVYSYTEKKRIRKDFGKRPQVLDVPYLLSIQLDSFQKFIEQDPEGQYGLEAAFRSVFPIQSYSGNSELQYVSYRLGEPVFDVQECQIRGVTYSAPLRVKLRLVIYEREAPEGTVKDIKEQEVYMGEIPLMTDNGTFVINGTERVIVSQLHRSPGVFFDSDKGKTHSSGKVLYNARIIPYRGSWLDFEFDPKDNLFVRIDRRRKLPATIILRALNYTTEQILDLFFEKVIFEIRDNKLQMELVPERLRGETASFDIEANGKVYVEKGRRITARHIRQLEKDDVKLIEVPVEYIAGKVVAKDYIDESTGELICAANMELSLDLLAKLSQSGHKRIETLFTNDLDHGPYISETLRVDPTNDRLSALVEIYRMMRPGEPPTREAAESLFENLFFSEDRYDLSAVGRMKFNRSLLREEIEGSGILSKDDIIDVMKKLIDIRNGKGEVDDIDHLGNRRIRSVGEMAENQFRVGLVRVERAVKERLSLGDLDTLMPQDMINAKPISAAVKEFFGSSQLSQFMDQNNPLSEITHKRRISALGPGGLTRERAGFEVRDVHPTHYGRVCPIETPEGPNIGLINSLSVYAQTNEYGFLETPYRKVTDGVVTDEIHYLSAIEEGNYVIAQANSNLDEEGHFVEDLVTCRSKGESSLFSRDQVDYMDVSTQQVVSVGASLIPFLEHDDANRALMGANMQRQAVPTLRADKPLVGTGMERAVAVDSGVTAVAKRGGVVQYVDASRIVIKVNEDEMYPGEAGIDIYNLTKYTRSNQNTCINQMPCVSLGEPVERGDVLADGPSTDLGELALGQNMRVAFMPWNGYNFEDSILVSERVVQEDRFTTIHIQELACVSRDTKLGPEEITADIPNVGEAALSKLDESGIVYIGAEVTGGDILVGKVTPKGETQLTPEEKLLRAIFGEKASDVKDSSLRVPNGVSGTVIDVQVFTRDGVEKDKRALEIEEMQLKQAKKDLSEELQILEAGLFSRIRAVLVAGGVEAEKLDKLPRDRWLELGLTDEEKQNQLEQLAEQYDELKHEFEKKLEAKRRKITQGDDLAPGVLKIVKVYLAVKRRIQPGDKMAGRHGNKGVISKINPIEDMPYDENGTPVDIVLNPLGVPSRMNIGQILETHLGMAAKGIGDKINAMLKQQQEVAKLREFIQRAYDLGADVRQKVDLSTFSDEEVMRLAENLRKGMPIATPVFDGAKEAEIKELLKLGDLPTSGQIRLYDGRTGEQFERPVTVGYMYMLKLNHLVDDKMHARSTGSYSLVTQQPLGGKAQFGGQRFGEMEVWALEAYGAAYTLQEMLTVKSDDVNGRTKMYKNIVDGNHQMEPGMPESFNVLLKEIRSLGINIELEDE
S1P3 agonist – S1P3 (human) receptor agonism; 60,000 compounds, 0.1% hits; Q99500; AID 373; activation, % at 4.5 µM; S1P3 NFAT-BLA reporter cells, FRET ratio; relative to 1 µM S1P, basal subtracted;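 active means activation above the screen-wide mean plus 3 SD, cut at about 4.5% in these data, passing the limit was not always enough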
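Benchmarks: high control 1 µM S1P / System: stable CHO line with human S1P3, Gα16, NFAT-BLA reporter / Dosing: single compound concentration, 4.5 µM final / Timing: 4 h compound at 37 °C, 2 h substrate at RT / Measured by: FRET β-lactamase substrate fluorescence, excitation 405 nm, 460/535 nm emission ratio, background-subtracted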
5-HT1A blocker – blocks the human serotonin 5-HT1a receptor; CHO 5-HT1a Ga15 NFAT-bla reporter, antagonist mode; inhibition, % at 10 µM; 62,000 compounds, 0.68% hits;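 active means inhibition above the mean of all tested compounds plus 3 SD, cut at about 43% in these data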;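 further: receptor stimulated by 5-CT agonist at 100 nM near EC80; beta-lactamase reporter measured by ratiometric fluorescence of a cleavable substrate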
5HT1a ag – agonists of human 5-HT1a serotonin receptor; CHO 5-HT1a Ga15 NFAT-bla reporter, FRET ratio; 0% basal, 100% maximal reference agonist; activation, % at 10 µM; 65,000 compounds, 0.56% hits; AID 567;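 active means activation above the screen-wide mean activation plus 3 SD, cut at about 19% in these data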;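 further: 0% = DMSO wells and 100% = 5-CT at EC100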
HTR1E antagonist – blocks the human 5-HT1E serotonin receptor; inhibition, % at 6 µM; 65,000 compounds, 0.99% hits; AID 571; CHO 5-HT1E Ga15 NFAT-bla reporter, FRET, antagonist; P28566;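 active means inhibition above a set limit, the mean inhibition across every tested compound plus 3 SD, cut at about 29% in these data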;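 further: signal is the 460 over 535 nm emission ratio of beta-lactamase substrate; 0% = agonist plus DMSO wells and 100% = wells without agonist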
An asterisk follows results filed as active; x = not tested or not shown. Sampled rows, rich in hits. Any-hit rate of the full collection: about 2.6%.

SMILES | 5HT1E ag | Ec RNAP inh | S1P3 agonist | 5-HT1A blocker | 5HT1a ag | HTR1E antagonist
CCOC(=O)c1[nH]c2ccc(OC)cc2c1NC(=O)c1ccc2c(c1)OCO2 | 1 | 4 | x | -5 | 1 | 4
CCN1C(=O)c2ccccc2S(=O)c2ccc(C(=O)N3CCCC3)cc21 (centres undefined) | -1 | 8 | 0 | 4 | -1 | 12
COc1ccc(-c2cc3ccccc3n2CC(O)CN2CCOCC2)cc1 (centres undefined) | 0 | -4 | x | 4 | -3 | -6
CC(=O)N(C(C)=O)c1c(N2CCOCC2)c2ccccc2oc1=O | 0 | 2 | 0 | -5 | -6 | 4
COCCn1c(COc2cccc(OC)c2)nnc1SCC(=O)N1CCOCC1 | 19* | 1 | 0 | 4 | 1 | 1
Cc1c(C(=O)OCC(=O)c2c(N)n(CC(C)C)c(=O)n(C)c2=O)oc2ccccc12 | 0 | x | 0 | 43* | 0 | 7
COc1ccccc1CNC(=O)CN(c1ccc(C)cc1)S(=O)(=O)c1c(C)n[nH]c1C | 0 | 2 | 0 | 20 | -1 | 9
CCN1CCN(c2ncc(C(=O)Nc3ccccc3C(=O)OC)c3ccccc23)CC1 | 17* | 6 | 0 | 0 | 1 | 6
COc1ccc(CNc2nc(-c3cccnc3)nn2C(=O)c2cccs2)cc1 | 0 | 6 | -1 | 36 | 0 | 31*
CCOCCn1c(CN2CCN(CC)CC2)nc2c1c(=O)n(C)c(=O)n2C | 1 | 22* | -1 | 3 | -3 | -1
CCc1cc2c(=O)c(Oc3ccccc3F)c(C)oc2c(CN(C)C)c1O | 0 | -83 | -1 | -1 | 0 | 10
C=CCc1ccccc1OCC(O)CN1CCN(C(=O)OCC)CC1 (centres undefined) | 0 | 4 | 0 | 7 | -3 | -6
CCn1cnc2sc(C(=O)N3CCN(Cc4ccc5c(c4)OCO5)CC3)c(C)c2c1=O | 0 | 5 | 1 | 5 | -2 | 3
Cc1ccc(-c2nnc(CSc3nc(C)nc4sc(C)c(C)c34)o2)cc1 | 1 | 8 | 0 | 4 | -2 | -10
Clc1ccc(-n2ncc3c(NCc4ccco4)ncnc32)cc1 | 0 | 8 | -5 | x | 1 | 10
CCN1CCN(c2nc3c(c(=O)[nH]c(=O)n3C)n2CCCSc2ncccn2)CC1 | 0 | 10 | 0 | -6 | 62* | 0
O=C(Nc1sc2c(c1C(=O)O)CCC2)c1cccs1 | 0 | 7 | 0 | -8 | -1 | -12
CCOCc1nnc(NC(=O)CCc2ccccc2)s1 | 0 | 6 | 0 | 6 | 1 | 4
CCOc1ccc(C2=Nn3c(nnc3-c3ccccn3)SC2)cc1 | -2 | 0 | -1 | x | 0 | -3
Cc1cc(C)nc(Nc2nc(=O)c3ccccc3s2)n1 | 1 | 7 | -1 | 62* | 1 | -15
CC1CCCN(C(C(=O)Nc2ccc3c(c2)OCO3)c2ccccc2)C1 (centres undefined) | 1 | 4 | 0 | 49* | -2 | 13
Cn1c(SCc2nc3ccccc3c(=O)[nH]2)nnc1-c1ccco1 | 0 | 4 | 0 | -5 | 0 | -11
CC(=O)c1cc2c(O)c(O)ccc2o1 | 0 | 21* | -1 | 9 | -4 | 4
COC(=O)[C@H](CCSC)NC(=O)Nc1ccc(C)cc1C | 0 | x | 0 | -7 | -2 | -3
c1ccc(N2CCN(Cc3cn4cccnc4n3)CC2)cc1 | 59* | 4 | 0 | -3 | -1 | 7
SMILES | 5HT1E ag | Ec RNAP inh | S1P3 agonist | 5-HT1A blocker | 5HT1a ag | HTR1E antagonist
c1ccc(Cc2nc(-c3ccccn3)no2)cc1 | -1 | 9 | -1 | -5 | 1 | 3
CC(C)[C@@H]1NC(=O)N(c2ccc(Oc3ccccc3)cc2)C1=O | -1 | -1 | -2 | -3 | -1 | 9
CN1CCN(c2nc3c(c(=O)[nH]c(=O)n3C)n2CCCSc2ncccn2)CC1 | 1 | 5 | -1 | -10 | -1 | -8
CCN(C(=O)c1cc2cc3ccc(C)cc3nc2o1)c1ccc(OC)cc1 | -1 | 8 | 1 | 46* | -2 | -6
Cc1cc(C)c(NC(=O)c2cc3c(nc4sccn43)s2)c(C)c1 | 0 | 6 | 1 | 23 | 0 | 29*
CC(C)CC(c1nnnn1Cc1ccco1)N1CCN(c2cccc(Cl)c2)CC1 (centres undefined) | -2 | -10 | -1 | 46* | 5 | 13
CS(=O)(=O)Nc1ccc(S(=O)(=O)Nc2nccs2)cc1 | 10* | 5 | 0 | 3 | -3 | 6
CC(=O)OC(C(=O)NC1CCCCC1)c1ccc(C)cc1 (centres undefined) | 32* | -3 | 0 | 16 | -4 | 7
NC(=O)C1(N2CCCCC2)CCN(Cc2nc3ccccc3c(=O)[nH]2)CC1 | 0 | 6 | -1 | 6 | -3 | -4
c1ccc(N2CCN(Cc3ccnc4ccccc34)CC2)cc1 | 1 | 7 | -2 | 15 | 1 | 17
CCNc1nc(NCC)n2c(SCc3nc4ccccc4c(=O)[nH]3)nnc2n1 | -1 | 2 | 2 | 11 | -3 | 53*
Cn1c(-c2ccccc2)cnc1SCc1nc2ccccc2c(=O)[nH]1 | 59* | 10 | 0 | -24 | 0 | -15
c1ccc(C(Cc2nc(-c3ccccn3)no2)c2ccccc2)cc1 | 0 | 11 | 11* | -16 | 1 | -15
O=C(CSc1nnc(-c2ccccc2)c(-c2ccccc2)n1)N1CCOCC1 | 0 | 7 | -2 | x | 1 | -3
Cn1c(SCc2ccc3c(c2)OCO3)nnc1-c1ccccc1 | 0 | -13 | 0 | -6 | 0 | -2
C/C(=N\O)c1ccccc1C(=O)O | 0 | 9 | -1 | 8 | -1 | 0
Cc1cccc(Nc2nc(NC(C)C)nc(Oc3ccc(=O)n(C)n3)n2)c1 | -1 | 4 | -1 | 4 | -3 | 18
COc1cc(C2Nc3cccc4cccc(c34)N2)cc(OC)c1O | 0 | 9 | 0 | -9 | -6 | -5
Cc1cc(-n2c(=O)c(C#N)cc3c(=O)n4ccccc4nc32)no1 | 19* | -38 | 11* | -114 | 72* | -39
Cc1ccc(C(=O)CC2(O)C(=O)N(Cc3ccccc3Cl)c3ccccc32)o1 (centres undefined) | 16* | 5 | -1 | -2 | 0 | 8
CC(=O)c1c(C)[nH]c(C(=O)OCc2nnc(-c3ccccc3)o2)c1C | 1 | -7 | -1 | 0 | -1 | 35*
CCOC(=O)N1CCC(Nc2c(NCCCN(CC)c3cccc(C)c3)c(=O)c2=O)CC1 | 22* | 2 | -1 | -16 | -2 | -8
COc1ccc(C2=Nn3c(nnc3-c3ccccc3OC)SC2)cc1OC | 2 | 2 | 0 | 75* | -1 | 87*
CN(C)Cc1cc(CCNC(=O)c2ccc(Cl)cc2)ccc1O | 14* | -2 | 0 | 27 | -3 | 7
Cc1nnc(NCc2ccco2)c2ccccc12 | -1 | 7 | -1 | -15 | -1 | -7
Cc1nc2ncnn2c(C)c1CCC(=O)NC(C)CCc1ccco1 (centres undefined) | 0 | 1 | 1 | 0 | -2 | -4
